Laboratory results: ChEMBL document CHEMBL1140409, “Discovery of potent, nonsystemic apical sodium-codependent bile acid transporter inhibitors (Part 2)” (J Med Chem, 2005)

System: not listed separately
Assay: Amount (dissolved in aqueous Tween-80) in bile of rat was determined by fecal bile acid content for 45 min in a 37 degree C
Format: ADME, tissue-based, Feces
Set-up: concentration or dose not given beside the values
Conditions: in vivo, 0.75 h
Procedure, shortened: (§1)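 Male Wistar rats (275–300 g) were gavaged once each morning for 4 days at 5, 0.2 or 0.04 mpk in aqueous 0.2% (v/v) Tween-80 (2 mL/kg). Feces from the final 48 h were homogenized in twice their weight of water. Homogenate was diluted in butanol/water (2:0.6), extracted 45 min at 37 °C, centrifuged, and bile acids (μmol/day) measured enzymatically. Scores compared against a reference analogue at 0.04 mg/kg.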

Activity [%] | SMILES
0.17 | CCCCC1(CCCC)CS(=O)(=O)c2ccc(N(C)C)cc2[C@@H](c2ccc(OCc3cccc(CN(CC(=O)O)CC(=O)O)n3)cc2)[C@H]1O
0.12 | CCCCC1(CCCC)CS(=O)(=O)c2ccc(N(C)C)cc2[C@@H](c2ccc(OCc3ccc(CN(CC(=O)O)CC(=O)O)cc3)cc2)[C@H]1O
0.21 | CCCCC1(CCCC)CS(=O)(=O)c2ccc(N(C)C)cc2[C@@H](c2ccc(OCCC[N+]34CCN(CC3)CC4)cc2)[C@H]1O
0.03 | CCCCC1(CCCC)CS(=O)(=O)c2ccc(N(C)C)cc2[C@@H](c2ccc(OCc3cc[n+](C)cc3)cc2)[C@H]1O
7.14 | CCCCC1(CCCC)CS(=O)(=O)c2ccc(N(C)C)cc2[C@@H](c2ccc(OCC(=O)NCC(=O)O)cc2)[C@H]1O
0.11 | CCCCC1(CCCC)CS(=O)(=O)c2ccc(N(C)C)cc2[C@@H](c2ccc(OCc3ccc(C[N+]45CCN(CC4)CC5)cc3)cc2)[C@H]1O [MARALIXIBAT]
0.12 | CCCCC1(CCCC)CS(=O)(=O)c2ccc(N(C)C)cc2[C@@H](c2ccc(OCCCC[N+]34CCN(CC3)CC4)cc2)[C@H]1O

System: not listed separately
Assay: Efficacy to increase fecal bile acid excretion; + is more efficacious
Format: ADME, tissue-based, Feces
Conditions: rat
Procedure, shortened: as §1

Efficacy | SMILES
More efficacious than analogue 2 | CCCCC1(CCCC)CS(=O)(=O)c2ccc(N(C)C)cc2[C@@H](c2ccc(OCc3cccc(CN(CC(=O)O)CC(=O)O)n3)cc2)[C@H]1O
More efficacious than analogue 2 | CCCCC1(CCCC)CS(=O)(=O)c2ccc(N(C)C)cc2[C@@H](c2ccc(OCCC[N+]34CCN(CC3)CC4)cc2)[C@H]1O
More efficacious than analogue 2 | CCCCC1(CCCC)CS(=O)(=O)c2ccc(N(C)C)cc2[C@@H](c2ccc(OCc3cc[n+](C)cc3)cc2)[C@H]1O
More efficacious than analogue 2 | CCCCC1(CCCC)CS(=O)(=O)c2ccc(N(C)C)cc2[C@@H](c2ccc(OCC(=O)NCC(=O)O)cc2)[C@H]1O
More efficacious than analogue 2 | CCCCC1(CCCC)CS(=O)(=O)c2ccc(N(C)C)cc2[C@@H](c2ccc(OCc3ccc(C[N+]45CCN(CC4)CC5)cc3)cc2)[C@H]1O [MARALIXIBAT]
More efficacious than analogue 2 | CCCCC1(CCCC)CS(=O)(=O)c2ccc(N(C)C)cc2[C@@H](c2ccc(OCCCC[N+]34CCN(CC3)CC4)cc2)[C@H]1O

Molecular target: T1, Ileal sodium/bile acid cotransporter (Homo sapiens, UniProt Q12908)
T1 sequence (Q12908 whole entry): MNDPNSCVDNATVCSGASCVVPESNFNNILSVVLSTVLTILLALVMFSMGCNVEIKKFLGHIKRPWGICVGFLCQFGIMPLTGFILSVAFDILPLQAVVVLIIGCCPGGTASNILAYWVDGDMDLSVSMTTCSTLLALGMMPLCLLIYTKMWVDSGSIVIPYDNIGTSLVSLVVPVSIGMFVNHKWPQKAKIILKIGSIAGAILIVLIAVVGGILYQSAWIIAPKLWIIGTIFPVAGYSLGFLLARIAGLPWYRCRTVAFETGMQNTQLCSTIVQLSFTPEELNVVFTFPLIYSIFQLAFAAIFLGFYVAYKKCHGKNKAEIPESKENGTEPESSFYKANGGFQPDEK
Assay: In vitro inhibition of ASBT mediated uptake of [14C]taurocholate (5 uM) in baby hamster cells expressing human IBAT
Format: cell-based
Conditions: not given

SMILES | IC50 [nM]
CCCCC1(CCCC)CS(=O)(=O)c2ccc(N(C)C)cc2[C@@H](c2ccc(OCCOCC[N+]34CCN(CC3)CC4)cc2)[C@H]1O | 8.5
CCCCC1(CCCC)CS(=O)(=O)c2ccc(N(C)C)cc2[C@@H](c2cccc(OCCN(CC)CC)c2)[C@H]1O | 45
CCCCC1(CCCC)CS(=O)(=O)c2ccc(N(C)C)cc2[C@@H](c2ccc(OCc3cccc(CN(CC(=O)O)CC(=O)O)n3)cc2)[C@H]1O | 4
CCCCC1(CCCC)CS(=O)(=O)c2ccc(N(C)C)cc2[C@@H](c2cccc(NC(=O)CCCC[N+](CC)(CC)CC)c2)[C@H]1O | 0.76
CCCCC1(CCCC)CS(=O)(=O)c2ccc(N(C)C)cc2[C@@H](c2ccc(OCCCCC[N+]34CCN(CC3)CC4)cc2)[C@H]1O | 0.5
CCCCC1(CCCC)CS(=O)(=O)c2ccc(N(C)C)cc2[C@@H](c2ccc(OC)c(F)c2)[C@H]1O (racemic) | 3.6
CCCCC1(CCCC)CS(=O)(=O)c2ccc(N(C)C)cc2[C@@H](c2ccc(OCc3ccncc3)cc2)[C@H]1O | 28
CCCCC1(CCCC)CS(=O)(=O)c2ccc(N(C)C)cc2[C@@H](c2ccc(OCCCCC[N+](CC)(CC)CC)cc2)[C@H]1O | 2
CCCCC1(CCCC)CS(=O)(=O)c2ccc(N(C)C)cc2[C@@H](c2ccccn2)[C@H]1O (racemic) | 5
CCCCC1(CCCC)CS(=O)(=O)c2ccc(N(C)C)cc2[C@@H](c2ccc(OCCCCCN(CC)CC)cc2)[C@H]1O | 16
CCCCC1(CCCC)CS(=O)(=O)c2ccc(N(C)C)cc2[C@@H](c2cccc(OCCCCC[N+](CC)(CC)CC)c2)[C@H]1O | 2
CCCCC1(CCCC)CS(=O)(=O)c2ccc(N(C)C)cc2[C@@H](c2cccc(CS(=O)(=O)O)c2)[C@H]1O (racemic) | 3.7
CCCCC1(CCCC)CS(=O)(=O)c2ccc(N(C)C)cc2[C@@H](c2cccc(C[n+]3ccccc3)c2)[C@H]1O (racemic) | 7.5
CCCCC1(CCCC)CS(=O)(=O)c2ccc(N(C)C)cc2[C@@H](c2ccc(OCc3cc[n+](C)cc3)cc2)[C@H]1O | 0.75
CCCCC1(CCCC)CS(=O)(=O)c2ccc(N(C)C)cc2[C@@H](c2cccc(C[N+](C)(C)C)c2)[C@H]1O | 67
CCCCC1(CCCC)CS(=O)(=O)c2ccc(N(C)C)cc2[C@@H](c2ccc(OCc3cc[n+](CC)cc3)cc2)[C@H]1O | 6
CCCCC1(CCCC)CS(=O)(=O)c2ccc(N(C)C)cc2[C@@H](c2ccc(OCCOCCOCCN3CCCN(C)CCN(C)CCCN(C)CC3)c(F)c2)[C@H]1O | 3
CCCCC1(CCCC)CS(=O)(=O)c2ccc(N(C)C)cc2[C@@H](c2cccs2)[C@H]1O (racemic) | 30

SMILES | IC50 [nM]
CCCCC1(CCCC)CS(=O)(=O)c2ccc(N(C)C)cc2[C@@H](c2cccc(OCC[N+](CC)(CC)CC)c2)[C@H]1O | 7
CCCCC1(CCCC)CS(=O)(=O)c2ccc(N(C)C)cc2[C@@H](c2cccc(Nc3ccncc3)c2)[C@H]1O | 52
CCCCC1(CCCC)CS(=O)(=O)c2ccc(N(C)C)cc2[C@@H](c2cccc(NCC(=O)NCC(=O)O)c2)[C@H]1O | 0.3
CCCCC1(CCCC)CS(=O)(=O)c2ccc(N(C)C)cc2[C@@H](c2ccc3cc(OC)ccc3c2)[C@H]1O (racemic) | 75
CCCCC1(CCCC)CS(=O)(=O)c2ccc(N(C)C)cc2[C@@H](c2cccc3ccccc23)[C@H]1O (racemic) | 620
CCCCC1(CCCC)CS(=O)(=O)c2ccc(N(C)C)cc2[C@@H](c2ccc(OC)c(OC)c2)[C@H]1O (racemic) | 20
CCCCC1(CCCC)CS(=O)(=O)c2ccc(N(C)C)cc2[C@@H](c2ccc(OCCOCCOCCN(CCO)CCO)cc2)[C@H]1O | 9
CCCCC1(CCCC)CS(=O)(=O)c2ccc(N(C)C)cc2[C@@H](c2cccc(CN(C)C)c2)[C@H]1O (racemic) | 47
CCCCC1(CCCC)CS(=O)(=O)c2ccc(N(C)C)cc2[C@@H](c2cccc(Nc3cc[n+](C)cc3)c2)[C@H]1O | 2
CCCCC1(CCCC)CS(=O)(=O)c2ccc(N(C)C)cc2[C@@H](c2ccc(OCCOCCOCC[N+](C)(C)C)cc2)[C@H]1O | 4
CCCCC1(CCCC)CS(=O)(=O)c2ccc(N(C)C)cc2[C@@H](c2ccc(OCCOCC[N+](CC)(CC)CC)cc2)[C@H]1O | 5.7
CCCCC1(CCCC)CS(=O)(=O)c2ccc(N(C)C)cc2[C@@H](c2ccc(OCCOCCOCC[N+]34CCN(CC3)CC4)cc2)[C@H]1O | 4
CCCCC1(CCCC)CS(=O)(=O)c2ccc(N(C)C)cc2[C@@H](c2ccc[n+](C)c2)[C@H]1O (racemic) | 220
CCCCC1(CCCC)CS(=O)(=O)c2ccc(N(C)C)cc2[C@@H](c2ccc(C[N+](CC)(CC)CC)cc2)[C@H]1O (racemic) | 5500
CCCCC1(CCCC)CS(=O)(=O)c2ccc(N(C)C)cc2[C@@H](c2ccc(C[n+]3ccccc3)cc2)[C@H]1O (racemic) | 850
CCCCC1(CCCC)CS(=O)(=O)c2ccc(N(C)C)cc2[C@@H](c2cccc(C(=O)OC)c2)[C@H]1O (racemic) | 7
CCCCC1(CCCC)CS(=O)(=O)c2ccc(N(C)C)cc2[C@@H](c2ccc(OCCOCCOCCN(CC)CC)cc2)[C@H]1O | 30

More lines, now with the values ahead:

IC50 [nM] | SMILES
17 | CCCCC1(CCCC)CS(=O)(=O)c2ccc(N(C)C)cc2[C@@H](c2ccc3cc(O)ccc3c2)[C@H]1O (racemic)
6.8 | CCCCC1(CCCC)CS(=O)(=O)c2ccc(N(C)C)cc2[C@@H](c2ccc(OC)cc2)[C@H]1O (racemic)
22 | CCCCC1(CCCC)CS(=O)(=O)c2ccc(N(C)C)cc2[C@@H](c2ccc(F)c(F)c2)[C@H]1O (racemic)
4.5 | CCCCC1(CCCC)CS(=O)(=O)c2ccc(N(C)C)cc2[C@@H](c2cccc(CO)c2)[C@H]1O (racemic)
2 | CCCCC1(CCCC)CS(=O)(=O)c2ccc(N(C)C)cc2[C@@H](c2cccc(N)c2)[C@H]1O (racemic)
11 | CCCCC1(CCCC)CS(=O)(=O)c2ccc(N(C)C)cc2[C@@H](c2ccc(CO)cc2)[C@H]1O (racemic)
930 | CCCCC1(CCCC)CS(=O)(=O)c2ccc(N(C)C)cc2[C@@H](c2ccc(CN(CC)CC)cc2)[C@H]1O (racemic)
8800 | CCCCC1(CCCC)CS(=O)(=O)c2ccc(N(C)C)cc2[C@@H](c2ccc(C[N+](C)(C)C)cc2)[C@H]1O (racemic)
5 | CCCCC1(CCCC)CS(=O)(=O)c2ccc(N(C)C)cc2[C@@H](c2ccsc2)[C@H]1O (racemic)
2.2 | CCCCC1(CCCC)CS(=O)(=O)c2ccc(N(C)C)cc2[C@@H](c2ccc(O)cc2)[C@H]1O (racemic)
1000 | CCCCC1(CCCC)CS(=O)(=O)c2ccc(N(C)C)cc2[C@@H](c2ccc(C(C)(C)C)cc2)[C@H]1O (racemic)
9.5 | CCCCC1(CCCC)CS(=O)(=O)c2ccc(N(C)C)cc2[C@@H](c2ccc(O)c(O)c2)[C@H]1O (racemic)
11 | CCCCC1(CCCC)CS(=O)(=O)c2ccc(N(C)C)cc2[C@@H](c2cccc(OC)c2)[C@H]1O (racemic)
42 | CCCCC1(CCCC)CS(=O)(=O)c2ccc(N(C)C)cc2[C@@H](c2ccc(SC)cc2)[C@H]1O (racemic)
8 | CCCCC1(CCCC)CS(=O)(=O)c2ccc(N(C)C)cc2[C@@H](c2ccncc2)[C@H]1O (racemic)
260 | CCCCC1(CCCC)CS(=O)(=O)c2ccc(N(C)C)cc2[C@@H](c2ccc(OCC[N+](C)(C)C)cc2)[C@H]1O
7.5 | CCCCC1(CCCC)CS(=O)(=O)c2ccc(N(C)C)cc2[C@@H](c2cccnc2)[C@H]1O (racemic)
41 | CCCCC1(CCCC)CS(=O)(=O)c2ccc(N(C)C)cc2[C@@H](c2ccc(C(=O)OC)cc2)[C@H]1O (racemic)
7.3 | CCCCC1(CCCC)CS(=O)(=O)c2ccc(N(C)C)cc2[C@@H](c2cccc(O)c2)[C@H]1O (racemic)
320 | CCCCC1(CCCC)CS(=O)(=O)c2ccc(N(C)C)cc2[C@@H](c2ccc(C(=O)O)cc2)[C@H]1O (racemic)
340 | CCCCC1(CCCC)CS(=O)(=O)c2ccc(N(C)C)cc2[C@@H](c2ccc(OCCN(C)C)cc2)[C@H]1O
